The values below come from ChEMBL document CHEMBL1154402, “Antiviral effect of orally administered (-)-beta-D-2-aminopurine dioxolane in woodchucks with chronic woodchuck hepatitis virus infection” (Antimicrob Agents Chemother, 2007).

Active and inactive are the calls of the source. The calls are words filed in the database; no cut-off is given here.

Series [1] has as its system Woodchuck hepatitis virus. Briefly: Antiviral activity against woodchuck hepatitis virus infected woodchucks assessed as log reduction of serum viral DNA per ml of serum after 4 weeks. It counts as functional.
In series [2] the test system is Duck hepatitis B virus. As to the kind of experiment: Antiviral activity against Duck hepatitis B virus experimentally infected ducklings assessed as log reduction of serum viral DNA copies per ml of serum at 40 mg/kg, ip after 10 days. As to conditions: route intraperitoneal.
The subject of series [3] is Duck hepatitis B virus. As to the kind of experiment: Antiviral activity against Duck hepatitis B virus chronically infected ducklings assessed as log reduction of serum viral DNA copies per ml of serum at 20 mg/kg, ip after 10 days. The settings on record: route intraperitoneal.
The test system of series [4] is Duck hepatitis B virus. As to the kind of experiment: Antiviral activity against Duck hepatitis B virus infected ip dosed ducklings assessed as log reduction of serum viral DNA copies per ml of serum after 10 days.
Series [5] can be described thus: Cmax in woodchuck hepatitis virus-negative woodchucks at 33.3 mg/kg, iv administered as single dose followed by dose of 33.3 mg/kg, po after 4 weeks washout period. The settings on record: marmota monax, in vivo. The format is ADME, organism-based. An outline of the steps: (§1)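 Three WHV-negative adult woodchucks got a 33.3 mg/kg iv bolus, with one saline control. After a 4-week washout the same three got 33.3 mg/kg orally. Blood was drawn predose and at 0.25–24 h. Serum APD and DXG were measured by HPLC-UV (LOQ 0.2 µM) and analysed noncompartmentally. AUC0-∞ used the trapezoidal rule, extrapolated by Clast/λz.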

The test system of series [6] is Marmota monax. As to the kind of experiment: Toxicity in woodchuck hepatitis virus chronically infected woodchuck assessed as serum sorbitol dehydrogenase level at 30 mg/kg/day, po after 4 weeks. The arrangement: route oral. The format is organism-based. The settings on record: in vivo, 672 h. A digest of the protocol:
(§2)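 Serum ALT and SDH were measured as hepatocellular injury markers in chronic WHV carriers dosed orally once daily for 4 weeks. Blood was drawn under ketamine (50 mg/kg) and xylazine (5 mg/kg) im anaesthesia before treatment and weekly during treatment.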

A short description of series [7]: Terminal elimination half life in woodchuck hepatitis virus-negative woodchucks at 33.3 mg/kg, iv administered as single dose followed by dose of 33.3 mg/kg, po after 4 weeks washout period. It counts as ADME, organism-based. The settings on record: marmota monax, in vivo, read-out: beta t1/2 (converted). A digest of the protocol: as §1
Series [8] in a line: AUC (0 to infinity) in woodchuck hepatitis virus-negative woodchucks at 33.3 mg/kg, iv administered as single dose followed by dose of 33.3 mg/kg, po after 4 weeks washout period. The settings on record: marmota monax, plasma. It counts as ADME, organism-based. An outline of the steps: as §1
For series [9], the system named is Woodchuck hepatitis virus. Briefly: Antiviral activity against woodchuck hepatitis virus chronically infected in woodchucks assessed as reduction in anti-WHV core antigen antibody levels at 30 mg/kg/day, po after 4 weeks. The format is functional, organism-based.
A short description of series [10]: AUC (0 to infinity) in woodchuck hepatitis virus-negative woodchucks at 33.3 mg/kg, iv administered as single dose. It counts as ADME, organism-based. The arrangement: time infinity, dose 33.3 mg/kg, route intravenous. The settings on record: marmota monax, plasma. A digest of the protocol:
as §1

Series [11] relates to Woodchuck hepatitis virus. Briefly: Antiviral activity against woodchuck hepatitis virus chronically infected woodchucks assessed as reduction of viral DNA replicative intermediates at 3 mg/kg/day, po after 4 weeks. It counts as functional, organism-based. A digest of the protocol: (§3)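 Liver biopsies were taken by ultrasound-guided needle under ketamine/xylazine anaesthesia. Timing was 1 week before and at the end of 4 weeks of once-daily oral dosing (1–30 mg/kg/day or placebo diet; five woodchucks per group). Samples were snap-frozen and stored at –70°C. Hepatic WHV DNA replicative intermediates were quantified by Southern blot hybridization and compared with placebo.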

Series [12] deals with Woodchuck hepatitis virus. As to the kind of experiment: Antiviral activity against woodchuck hepatitis virus chronically infected woodchucks assessed as log reduction of viral DNA replicative intermediates at 30 mg/kg/day, po after 4 weeks relative to control. The format is functional, organism-based. A digest of the protocol: as §3
Series [13] relates to Woodchuck hepatitis virus. Briefly: Antiviral activity against woodchuck hepatitis virus chronically infected woodchucks assessed as reduction of viral DNA replicative intermediates at 10 mg/kg/day, po after 4 weeks. The format is functional, organism-based. A digest of the protocol:
as §3

Series [14] is described as follows: Cmax in woodchuck hepatitis virus-negative woodchucks at 33.3 mg/kg, iv administered as single dose. The format is ADME, organism-based. The arrangement: dose 33.3 mg/kg, route intravenous. As to conditions: marmota monax, in vivo. A digest of the protocol: as §1
Another series has as its system Rhesus monkey. As to the kind of experiment: AUC in po dosed rhesus monkey assessed as serum 9-(beta-D-1,3-dioxolan-4-yl)guanine level. As to conditions: in vivo. The format is ADME, organism-based, Macaca mulatta, Plasma.
Series [15] has as its system Marmota monax. As to the kind of experiment: Toxicity in woodchuck hepatitis virus chronically infected woodchucks assessed as change in body weight administered once daily for 4 weeks. The format is organism-based. The settings on record: in vivo, 672 h.
Series [16] has as its system Woodchuck hepatitis virus. As to the kind of experiment: Antiviral activity against woodchuck hepatitis virus chronically infected orally dosed woodchucks assessed as reduction in serum viremia administered once daily for 4 weeks. The format is functional, organism-based. A digest of the protocol:
(§4)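 Chronic WHV carriers were stratified into groups of five. They were dosed orally once daily for 4 weeks at 1, 3, 10 or 30 mg/kg/day, or given liquid-diet placebo; drug was dissolved in saline and suspended in diet by syringe. Serum WHV DNA was measured weekly by triplicate dot blot (sensitivity 1.0 x 107 WHVge/ml) or triplicate real-time PCR (1.0 x 103 WHVge/ml) against pWHV8 standards. Log values were compared with pretreatment and placebo by repeated-measures ANOVA with Holm-Sidak tests.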

Series [17] relates to Woodchuck hepatitis virus. As to the kind of experiment: Antiviral activity against woodchuck hepatitis virus chronically infected woodchucks assessed as log reduction of serum viral DNA at 3 mg/kg/day, po after 4 weeks. It counts as functional. A digest of the protocol:
(§5)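 Chronic WHV-carrier adult woodchucks were stratified into groups of five and dosed orally once daily for 4 weeks (saline solution in liquid diet; diet-alone placebo). Serum WHV DNA was measured weekly by dot blot (sensitivity 1.0 x 10^7 WHVge/ml) or by triplicate real-time PCR (sensitivity 1.0 x 10^3 WHVge/ml) against pWHV8 standards. Log values were compared with week 0 and placebo by repeated-measures ANOVA with Holm-Sidak.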

Series [18] concerns Marmota monax. As to the kind of experiment: Toxicity in woodchuck hepatitis virus chronically infected woodchuck assessed as serum alanine aminotransferase level at 30 mg/kg/day, po after 4 weeks. The format is organism-based. As to conditions: in vivo, 672 h. The arrangement: route oral. A digest of the protocol:
as §2

The nature of series [19]: Terminal elimination half life in woodchuck hepatitis virus-negative woodchucks at 33.3 mg/kg, iv administered as single dose. The arrangement: dose 33.3 mg/kg, route intravenous. It counts as ADME, organism-based. The settings on record: marmota monax, in vivo, read-out: beta t1/2 (converted). An outline of the steps:
as §1

Series [20] deals with Woodchuck hepatitis virus. As to the kind of experiment: Antiviral activity against woodchuck hepatitis virus chronically infected in woodchucks assessed as reduction in viral surface antigen level in blood at 30 mg/kg/day, po after 4 weeks. It counts as functional. A digest of the protocol: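 Adult woodchucks chronically infected with WHV, in groups of five, got the drug dissolved in isotonic saline and suspended in a semisynthetic liquid diet, by oral dose syringe once daily for 4 weeks. Placebo was diet alone. Serum WHsAg was measured by WHV-specific enzyme immunoassay (optical density units) before, during and after treatment up to week 16.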

Series [21] deals with Woodchuck hepatitis virus. As to the kind of experiment: Antiviral activity against woodchuck hepatitis virus chronically infected woodchucks assessed as reduction of serum viral DNA at 1 mg/kg/day, po after 4 weeks. The format is functional, organism-based. A digest of the protocol: as §4
The test system of series [22] is Woodchuck hepatitis virus. Briefly: Antiviral activity against woodchuck hepatitis virus chronically infected in woodchucks M7250 assessed as reduction in anti-WHs antibody levels at 30 mg/kg/day, po after 4 weeks. It counts as functional, organism-based.
A short description of series [23]: Terminal elimination half life in orally dosed monkey. It counts as ADME, organism-based, Macaca mulatta. As to conditions: rhesus monkey, in vivo, po; read-out: beta t1/2 (converted).
Series [24] is described as follows: Terminal elimination half life in orally dosed mouse. It counts as ADME, organism-based. The settings on record: in vivo, po, read-out: beta t1/2 (converted).
In series [25] the test system is Woodchuck hepatitis virus. Briefly: Antiviral activity against woodchuck hepatitis virus chronically infected in woodchucks M7236 assessed as reduction in anti-WHs antibody levels at 30 mg/kg/day, po after 4 weeks. It counts as functional, organism-based.
Series [26] concerns Woodchuck hepatitis virus. As to the kind of experiment: Antiviral activity against woodchuck hepatitis virus chronically infected woodchucks assessed as reduction of viral DNA replicative intermediates at 1 mg/kg/day, po after 4 weeks. The format is functional, organism-based. An outline of the steps: as §3
For series [27], the system named is Woodchuck hepatitis virus. Briefly: Antiviral activity against woodchuck hepatitis virus chronically infected woodchucks assessed as log reduction of serum viral DNA at 30 mg/kg/day, po after 4 weeks. It counts as functional. An outline of the steps:
as §5

The test system of series [28] is Woodchuck hepatitis virus. Briefly: Antiviral activity against woodchuck hepatitis virus chronically infected woodchucks assessed as log reduction of serum viral DNA at 10 mg/kg/day, po after 4 weeks. It counts as functional. A digest of the protocol: as §5

On to `Cc1cn([C@@H]2C[C@@H](O)[C@H](CO)O2)c(=O)[nH]c1=O` [TELBIVUDINE], for which the Activity in series [1] was 7.
As to `C=C1[C@H](CO)[C@@H](O)C[C@@H]1n1cnc2c(=O)[nH]c(N)nc21.O` [ENTECAVIR], the Activity in series [1] is listed as 7.
Turning to `Cc1cn([C@H]2O[C@@H](CO)[C@H](O)[C@H]2F)c(=O)[nH]c1=O` [CLEVUDINE], the Activity in [1] was 8.2.
Still for that read-out and setting: to `Nc1nc(=O)n([C@@H]2CS[C@H](CO)O2)cc1F` [EMTRICITABINE] belongs 4.9; to `Nc1ccn([C@H]2C[C@H](O)[C@@H](CO)O2)c(=O)n1` [DOXECITINE], 2.
For `Nc1nc(N)c2ncn([C@H]3CO[C@@H](CO)O3)c2n1` [AMDOXOVIR], the Activity in the series on Duck hepatitis B virus [2] is 0.9; in the series with Duck hepatitis B virus [3] it was 0.3; in the series on Duck hepatitis B virus [4], “Dose-dependent effect”.
Turning to `Nc1ncc2ncn([C@H]3CO[C@@H](CO)O3)c2n1`, the Cmax in series [5] was found to be 16.8 µM; in series [14], 112 µM. Also, the Activity was 211.5 IU/L in the series with Marmota monax [6]; “Non-toxic” with Marmota monax [15]; “Dose-dependent effect” in series [16]; 0.4 in series [17]; 9.5 IU/L in the series with Marmota monax [18]; 1.9 in series [27]. Moreover, the Activity in series [28] was found to be 0.7. In addition, the half-life in series [7] was 3 h; in series [19], 1.7 h; in series [23] it was 0.5 h; in [24], 0.3 h. The total exposure AUC(0-inf) in [8] is 49.4 µM·h; in series [10], 203 µM·h. For the same compound, the result in series [9], in [11], in series [13], in [21], in series [22] and in series [25] was inactive. For the same compound, the result in series [26] was inactive. Besides, the outcome in series [12] was Active. In addition, in the series on Rhesus monkey, the “%AUC” value is recorded as 75%. For the same compound, the “fold change (FC)” value in series [20] was determined as 1.4.
